bCat nuc transl – modulators of beta-catenin nuclear translocation. 0.3% of 190,000 active. AID 1665. HeLa beta-catenin nuclear translocation, immunofluorescence imaging. nuclear translocation activity, % at 5 µM;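 active means nuclear translocation activity above 50% at 5 µM, with a well cell count of 50 or more; inconclusive means wells under 50 cells across six images, flagged as toxic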;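 further: per-cell ratio of nuclear to cytoplasmic median beta-catenin stain intensity; plate controls were DMSO negative control for no effect and GSK-3 inhibitor IX positive control for full effect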
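Assay system: human HeLa cells, native beta-catenin; doses: 5 µM primary, 0.02–20 µM confirmation; incubation: compound treatment 24 h, 37°C, 5% CO2; technique: fluorescence imaging of beta-catenin antibody stain plus DAPI; measure: % activation, nuclear-to-cytoplasmic median beta-catenin signal ratio per cell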
MT stabilizer – microtubule stabilizers in HeLa cells; HeLa tubulin immunostaining HCS, 24 h; share of cells brighter than vehicle mean+2SD; % tubulin-high responders, % at 10 µM; 0.83% of 200,000 active;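 active means plate Z-score above 3 for both tubulin-high and condensed-nucleus cell shares, with cell loss under 80%, at 10 µM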;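 further: anti alpha tubulin signal scored within the nucleus-defined area of each cell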
Autophagy HCS – alters autophagy in cells | calls only at 10 µM (by protocol) | 0.98% of 190,000 active | MEF GFP-LC3 puncta imaging; test concentration mostly 10 µM;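 active means percentage of spot-positive cells more than 3 SD above its plate mean, without a fluorescence outlier flag or 80% toxicity; inconclusive means no clear call, values can overlap the other calls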;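 further: spot-positive cell cutoff set from DMSO-treated cells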
Furin inh – blocks human furin protease activity; inhibition, % at 20 µM or 30 µM; purified furin, fluorogenic substrate cleavage; 0.061% of 220,000 active; AID 463115; in the data active means inhibition above about 25%
Target sequence (P09958 108-714 limits assumed): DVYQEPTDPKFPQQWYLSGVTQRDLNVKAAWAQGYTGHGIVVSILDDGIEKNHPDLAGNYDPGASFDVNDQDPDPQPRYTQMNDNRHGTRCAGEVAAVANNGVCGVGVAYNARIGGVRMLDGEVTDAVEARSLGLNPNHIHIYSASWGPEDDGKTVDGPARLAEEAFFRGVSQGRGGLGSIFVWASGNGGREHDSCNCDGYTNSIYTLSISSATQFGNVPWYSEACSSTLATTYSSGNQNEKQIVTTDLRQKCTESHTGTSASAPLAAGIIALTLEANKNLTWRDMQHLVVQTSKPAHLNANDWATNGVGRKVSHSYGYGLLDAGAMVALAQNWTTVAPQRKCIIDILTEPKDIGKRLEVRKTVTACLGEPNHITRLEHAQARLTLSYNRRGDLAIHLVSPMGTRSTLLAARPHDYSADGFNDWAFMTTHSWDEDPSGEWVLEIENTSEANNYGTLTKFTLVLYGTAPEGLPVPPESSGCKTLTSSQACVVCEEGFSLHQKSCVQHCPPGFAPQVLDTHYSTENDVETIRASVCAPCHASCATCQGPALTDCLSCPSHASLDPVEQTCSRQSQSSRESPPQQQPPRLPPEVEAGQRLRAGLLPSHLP
HSV augment – HSV replication enhancement | HSV replication augmentation in cells, fold increase | maximum fold increase | 0.005% of 220,000 active | AID 1956; in the data active means maximum fold increase above about 1.5; inconclusive means no clear call, values can overlap the other calls; tested in PC3 cells
Insulin prom up – MIN6 insulin promoter up-regulation | MIN6 insulin promoter-GFP reporter, high-content imaging; active compounds read high | z-score at 5 µM | 0.3% of 190,000 active | AID 1625;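 active means z-score above 3 at 5 µM with at least 500 cells counted in the well; inconclusive means wells under 500 cells, flagged as cytotoxic or low count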
Numbers without * were called inactive; i = inactive; ? = inconclusive; . = not tested or not shown; + = active, no number; ! = a repeat was not active. Hits are enriched below; roughly 1.9% of the tested compounds scored in any of these assays.

SMILES | bCat nuc transl | MT stabilizer | Autophagy HCS | Furin inh | HSV augment | Insulin prom up
c1ccc2c(N3CCNCC3)nsc2c1 | -0.7 | 2.3 | i | -9.3 | i | 3.06*
c1ccc(C2NCCc3[nH]cnc32)cc1 (stereo not given) | -1.1 | . | . | -24.1 | i | 0.09
Cc1cccn2c(=O)c3cc(C(=O)N4CCC5(CC4)OCCO5)n(C)c3nc12 | 41.1 | 34.0* | i | -26.7 | . | -0.55
COc1cccc(NP(=O)(Oc2ccc(Cl)cc2)Oc2ccc(Cl)cc2)c1 | 90.5* | 5.1 | i | -9.6 | i | -0.09
Cc1ccc(CN2C3CCCC2CC(NC(=O)Nc2cccc(F)c2)C3)cc1 (stereo not given) | -0.7 | 1.2 | + | -21.1 | i | -0.14
O=c1[nH]c(=O)n(-c2ccccc2)c(O)c1/C=C1/C(c2ccccc2)=Nc2ccccc21 | 79.5* | 30.9* | i | 6.4 | i | 1.05
Cc1ccc(/C=C2\C(=O)NC(=S)N(c3ccccc3F)C2=O)s1 | -2.7 | 32.9* | i | -10.2 | i | 0.5
N#CCCn1cc(C(=O)NCc2ccccc2)c(-c2ccccc2)n1 | 1.0 | 2.5 | i | -19.8 | i | 0.26
COc1ccccc1N1CCN(Cc2cnc(-c3ccccc3)[nH]2)CC1 | 1.5 | . | . | -15.0 | i | -0.47
COC(=O)C1=C(c2ccc(S(C)(=O)=O)cc2)C[C@@H]2CC[C@H]1N2C(=O)N1CCC(O)CC1 | . | . | . | . | i | .
COc1ccccc1OP(=O)(Nc1cccnc1)Oc1ccccc1OC | -0.9 | 4.7 | + | -5.9 | . | 0.03
CC(=O)OC(C)(C)/C=C/C(=O)[C@](C)(O)[C@H]1[C@H](O)C[C@@]2(C)[C@@H]3CC=C4[C@H](C[C@H](O)C(=O)C4(C)C)[C@]3(C)C(=O)C[C@]12C | . | 40.0* | ? | -16.3 | i | -4.32
O=C(O)CC[N+](=O)[O-] | . | . | . | . | i | .
O=P(Nc1ccccc1)(Nc1ccccc1)Oc1ccc(Cl)cc1 | -3.4 | 2.7 | i | -11.3 | . | -0.64
Cc1nn(Cc2ccccc2)c(Cl)c1C(=O)OCC(=O)N1CCCC1 | 1.9 | 1.8 | i | -16.1 | i | .
CCN(CC)c1ccc(N=Cc2c(O)n(-c3ccccc3C)c(=O)[nH]c2=O)cc1 | . | 9.1 | i | -17.1 | i | -0.05
COC(=O)C1=C(c2ccc(S(C)(=O)=O)cc2)C[C@@H]2CC[C@H]1N2C(=O)NCCNC(C)=O | . | . | . | . | i | .
O=C(N/N=C/c1c(O)n(Cc2ccc(F)cc2)c(=O)[nH]c1=O)c1ccccc1O | 5.8 | 14.5* | i | -7.0 | i | -0.32
O=C(c1cccnc1)C1CCCN(Cc2nc(-c3cnccn3)no2)C1 (stereo not given) | 0.2 | . | . | -7.1 | i | 0.87
Nc1cc2nc3ccccc3nc2cc1N | -2.1 | . | . | -11.6 | i | 3.68*
CCCCn1c(O)c(C(CC)=Nc2ccc(OC)cc2OC)c(=O)[nH]c1=O | 1.4 | 29.0* | i | -6.3 | i | -0.48
C#CCN1C(=O)S/C(=C\c2ccc(N3CCOCC3)cc2C)C1=O | -0.3 | 2.9 | i | -1.2 | i | 0.53
O=C(c1cc2c(s1)-c1ccccc1OC2)N1CCC2(CC1)OCCO2 | 14.5 | 53.6* | i | -106.3 | . | -0.31
CCOC(=O)c1cc(C(O)(C(=O)OC)C(F)(F)F)c(/N=C/N(C)C)o1 (stereo not given) | . | 2.3 | i | 0.1 | i | .
COc1ccc(CC(=O)N2CCN(C)CC2)cc1 | 0.6 | 3.8 | i | 2.5 | i | 3.53*
SMILES | bCat nuc transl | MT stabilizer | Autophagy HCS | Furin inh | HSV augment | Insulin prom up
COc1cccc(OC)c1C1=NCC(=O)Nc2c1oc1ccc(Br)cc21 | 1.1 | 13.5* | + | -6.0 | i | -0.39
CCC(=Nc1cccc(C(F)(F)F)c1)c1c(O)n(C)c(=O)n(C)c1=O | 0.7 | . | . | -0.3 | i | 0.42
O=C1NC(=O)C(CCc2ccncc2)(CCc2ccncc2)C(=O)N1Cc1ccccc1 | 0.6 | 1.5 | i | -19.8 | i | -0.91
O=c1[nH]c(=O)n(Cc2ccccc2Cl)c(O)c1/C=C1/C=CC=N1 | -1.1 | 29.2* | i | -22.9 | i | -0.01
O=C1OC(c2ccc(Cl)cc2)=N/C1=C\N1CC2CC(C1)c1cccc(=O)n1C2 (stereo not given) | 1.4 | . | . | 4.2 | i | -0.65
C/C(=N\NC(=S)Nc1ccccc1)c1c(O)n(C)c(=O)n(C)c1=O | 0.0 | 1.0 | + | -3.2 | i | 0.17
c1ccc(-c2ccc(-c3n(-c4ccccn4)c4ccccc4[n+]3-c3ccccn3)cc2)cc1 | 0.0 | 3.7 | + | -35.3 | i | 0.26
c1ccc2oc(N3CCNCC3)nc2c1 | -0.3 | 5.6 | i | -21.9 | i | 1.56
CCCCn1c(O)c(C(CC)=NC(C)c2ccccc2)c(=O)[nH]c1=O (stereo not given) | . | 47.0* | i | -6.4 | i | .
CCN(CC)P(=O)(NC(=O)c1cccn1C)N(CC)CC | -0.7 | 3.0 | i | -31.4 | i | -0.28
CCOc1cc(/C=C2\C(=O)NC(=O)N(C)C2=O)cc([N+](=O)[O-])c1O | -0.5 | . | . | -7.7 | i | .
CN(C)C(Cc1ccccc1)C(=O)c1cccs1 (stereo not given) | -2.1 | 2.9 | i | -16.8 | i | -0.18
NC(N)=N/N=C/c1cn(-c2ccccc2)nc1-c1cccs1 | -2.0 | 78.1 | + | -10.5 | i | -0.35
Oc1c(Cl)c(Cl)c(Cl)c(Cl)c1Cl | . | . | . | . | i | .
COc1ccc(CC(=O)N2CCN(C)CC2)cc1OC | -1.2 | 2.5 | i | -10.0 | i | 0.07
CCOc1ccccc1-n1c(O)c(C=Nc2ccc(N(CC)CC)cc2)c(=O)[nH]c1=O | -5.1 | 21.6* | i | 6.1 | i | .
CCCCn1c(O)c(C(CC)=Nc2ccc(OCC)cc2)c(=O)[nH]c1=O | -4.9 | 4.5 | i | 0.9 | i | -0.69
NCCc1c[nH]c2ccccc12 | 1.0 | 3.4 | i | -6.0 | i | 0.53
O=C(c1ccccc1)C1CCCN(Cc2nc(-c3cnccn3)no2)C1 (stereo not given) | -0.7 | 3.9 | + | -13.2 | i | -0.19
COC(=O)C1=Nc2ccccc2/C1=C\c1c(O)n(-c2ccc(Br)cc2)c(=O)[nH]c1=O | -7.2 | 5.2 | i | -0.6 | i | 1.44
O=C(Nc1ccccc1)NC1CC2CCC(C1)N2 (stereo not given) | -8.4 | 6.7 | i | -14.2 | i | -0.04
Cc1ccccc1-n1c(O)c(C=Nc2ccc3c(c2)OCO3)c(=O)[nH]c1=O | 0.8 | 4.2 | i | 27.4* | ? | -0.57
CCN(CC)c1ccc(N=Cc2c(O)n(Cc3ccccc3)c(=O)[nH]c2=O)cc1 | 0.9 | 1.9 | +! | -11.7 | ? | 0.48
CCCCc1ccc2[nH]cc(CCN)c2c1 | -1.9 | 1.6 | i | -16.4 | i | 3.13*
O=C(N/N=C/c1c(O)n(Cc2ccccc2)c(=O)[nH]c1=O)c1ccccc1O | 0.5 | 10.8 | i | -3.5 | i | 0.9
COc1ccc(-n2cnc3cc(C(=O)N4CCC5(CC4)OCCO5)ccc32)cc1 | 31.9 | 12.5* | i | -39.3 | i | 0.22
Cc1ccc(/C=C2\C(=O)NC(=S)N(c3ccc(F)cc3)C2=O)s1 | -1.2 | 7.1 | i | -20.8 | ? | .

Screening results as filed in PubChem BioAssay.
